Where “and” joins values, the source holds several entries; their conditions need not be identical. Equal values may be shown once.
Legend:
Mu-type opioid receptor [1] = target: T1, Mu-type opioid receptor (Homo sapiens, UniProt P35372); assay: Binding affinity towards human cloned Opioid receptor mu 1 using [3H]DAMGO
[2] = target: Delta-type opioid receptor (Rattus norvegicus, UniProt P33533); assay: Inhibition of [3H]-DADLE binding to Opioid receptor delta 1 of rat brain tissue
How it was run: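 Rat brain membranes prepared daily, labelled with 2 nM [3H]DADLE. Incubation 2 h at 25 °C in 50 mM Tris-HCl pH 7.4 with 100 mM choline chloride, 3 mM MnCl2, 100 nM DAMGO to block mu sites, and protease inhibitors. Nonspecific binding was taken with 20 µM levallorphan. Radioligand was displaced by 8-10 drug concentrations. Ki came from IC50 via Cheng–Prusoff, from two pooled experiments.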

[3] = target: Kappa-type opioid receptor (Cavia porcellus, UniProt P41144); assay: Inhibition of [3H]U-69593 binding to Opioid receptor kappa 1 of guinea pig brain
Kappa-type opioid receptor (Cavia porcellus, UniProt P41144), sequence (P41144 whole entry): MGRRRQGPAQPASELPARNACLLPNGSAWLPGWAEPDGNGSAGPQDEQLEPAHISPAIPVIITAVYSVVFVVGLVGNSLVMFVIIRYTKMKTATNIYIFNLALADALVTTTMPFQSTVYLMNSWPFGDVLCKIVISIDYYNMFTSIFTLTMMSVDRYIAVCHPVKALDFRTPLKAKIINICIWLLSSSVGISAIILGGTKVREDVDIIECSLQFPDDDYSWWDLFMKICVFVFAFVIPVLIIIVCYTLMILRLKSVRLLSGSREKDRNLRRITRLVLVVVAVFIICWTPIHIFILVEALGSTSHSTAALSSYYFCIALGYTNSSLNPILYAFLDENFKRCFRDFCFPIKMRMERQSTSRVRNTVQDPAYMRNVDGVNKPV
How it was run: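 Guinea pig brain membranes prepared daily, labelled with 2 nM [3H]U69,593. Incubation 2 h at 25 °C in 50 mM Tris-HCl pH 7.4 with 1 µg/mL captopril and protease inhibitors. Nonspecific binding was taken with 1 µM U69,593. Radioligand was displaced by 8-10 drug concentrations. Ki came from IC50 via IC50/(1+[L]/Kd), from two pooled experiments.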

[4] = target: T2, Delta-type opioid receptor (Homo sapiens, UniProt P41143); assay: Binding affinity towards human cloned Opioid receptor delta 1 using [3H]Cl-DPDPE
T2 sequence (P41143 whole entry): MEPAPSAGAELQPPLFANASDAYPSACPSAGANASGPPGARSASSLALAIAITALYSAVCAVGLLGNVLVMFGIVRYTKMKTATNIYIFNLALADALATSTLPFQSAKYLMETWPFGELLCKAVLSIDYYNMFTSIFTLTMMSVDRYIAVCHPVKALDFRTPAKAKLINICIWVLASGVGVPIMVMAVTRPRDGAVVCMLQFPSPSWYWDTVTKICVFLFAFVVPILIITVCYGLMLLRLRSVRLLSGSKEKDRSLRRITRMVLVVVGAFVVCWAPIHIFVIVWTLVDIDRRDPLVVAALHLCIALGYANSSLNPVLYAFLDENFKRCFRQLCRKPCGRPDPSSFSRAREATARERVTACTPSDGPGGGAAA

Mu-type opioid receptor [5] = target: T1, Mu-type opioid receptor; assay: Antagonistic activity against human cloned Opioid receptor mu 1 using DAMGO in [35S]GTP-gamma-S, assay; assay type: functional
Mu-type opioid receptor [6] = target: Mu-type opioid receptor (Rattus norvegicus, UniProt P33535); assay: Inhibition of [3H]DAMGO binding to Opioid receptor mu 1 of rat brain tissue
Mu-type opioid receptor (Rattus norvegicus, UniProt P33535), sequence (P33535 whole entry): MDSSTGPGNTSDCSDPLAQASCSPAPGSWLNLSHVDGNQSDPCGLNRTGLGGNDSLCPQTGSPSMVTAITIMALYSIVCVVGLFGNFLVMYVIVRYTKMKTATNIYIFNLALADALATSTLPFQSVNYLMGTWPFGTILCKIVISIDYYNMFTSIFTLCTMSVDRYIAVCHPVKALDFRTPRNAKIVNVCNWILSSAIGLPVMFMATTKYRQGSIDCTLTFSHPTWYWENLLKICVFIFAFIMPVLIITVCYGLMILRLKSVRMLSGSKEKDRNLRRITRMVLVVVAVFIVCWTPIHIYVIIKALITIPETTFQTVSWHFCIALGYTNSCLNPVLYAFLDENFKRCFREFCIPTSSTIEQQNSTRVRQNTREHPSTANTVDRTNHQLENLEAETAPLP
How it was run: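 Rat brain membranes prepared daily, labelled with [3H]DAMGO. Incubation 2 h at 25 °C in 50 mM Tris-HCl pH 7.4 with protease inhibitor cocktail. Nonspecific binding was taken with 20 µM levallorphan. Radioligand was displaced by 8-10 drug concentrations. IC50 was converted to Ki by IC50/(1+[L]/Kd), from two pooled experiments.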

[7] = target: T3, Kappa-type opioid receptor (Homo sapiens, UniProt P41145); assay: Binding affinity towards human cloned Opioid receptor kappa 1 using [3H]U-69593
T3 sequence (P41145 whole entry): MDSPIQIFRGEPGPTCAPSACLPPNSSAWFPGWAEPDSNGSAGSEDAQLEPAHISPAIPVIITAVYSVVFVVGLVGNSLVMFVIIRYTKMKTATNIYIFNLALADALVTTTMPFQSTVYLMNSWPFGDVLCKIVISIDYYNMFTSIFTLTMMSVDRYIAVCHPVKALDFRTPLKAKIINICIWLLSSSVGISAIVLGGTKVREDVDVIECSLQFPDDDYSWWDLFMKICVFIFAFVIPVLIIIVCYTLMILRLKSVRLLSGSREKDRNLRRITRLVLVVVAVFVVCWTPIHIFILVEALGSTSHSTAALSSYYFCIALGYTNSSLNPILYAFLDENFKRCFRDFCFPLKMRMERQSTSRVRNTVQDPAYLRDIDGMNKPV

[8] = target: T3, Kappa-type opioid receptor; assay: Antagonistic activity against human cloned Opioid receptor kappa 1 using U69,593 in [35S]GTP-gamma-S, assay; assay type: functional
[9] = target: Mu-type opioid receptor (Cavia porcellus) (UniProt P97266); assay: Antagonistic activity against DAMGO and guinea pig caudate Opioid receptor mu 1 in [35S]GTP-gamma-S, assay; assay type: functional
Mu-type opioid receptor (Cavia porcellus), sequence (P97266 whole entry): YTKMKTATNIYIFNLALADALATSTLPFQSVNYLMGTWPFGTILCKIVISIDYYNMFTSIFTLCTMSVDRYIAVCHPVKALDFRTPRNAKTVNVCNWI
How it was run: (§1)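 Agonist-stimulated binding was run with varying drug concentrations, 3 h at 25 °C, then filtration and scintillation counting. Nonspecific binding was taken with 10 µM GTPγS. Three experiments were pooled and fit by nonlinear least squares to give Ke.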

[10] = target: T2, Delta-type opioid receptor; assay: (§2) Antagonistic activity against human cloned Opioid receptor delta 1 using DPDPE in [35S]GTP-gamma-S, assay; assay type: functional
[11] = target: Kappa-type opioid receptor (Cavia porcellus) (UniProt P41144); assay: Inhibition of U69,593 antagonistic activity in [35S]GTP-gamma-S, assay against guinea pig Opioid receptor kappa 1; assay type: functional; how it was run: as §1
Kappa-type opioid receptor (Cavia porcellus), sequence (P41144 whole entry): as the sequence (P41144 whole entry) above

[12] = target: T2, Delta-type opioid receptor; assay: as §2; assay type: functional; conditions: read-out: pA2 (converted)
Mu-type opioid receptor [13] = target: T1, Mu-type opioid receptor; assay: Antagonistic activity against human cloned Opioid receptor mu 1 using DPDPE in [35S]GTP-gamma-S, assay; assay type: functional; conditions: read-out: pA2 (converted)
[14] = target: Opioid receptors; mu & kappa (Homo sapiens) (UniProt P41145+P35372); assay: Selectivity ratio of mu and kappa opioid receptor; assay type: protein assay
Opioid receptors; mu & kappa (Homo sapiens), sequence (P35372 whole entry, looked up): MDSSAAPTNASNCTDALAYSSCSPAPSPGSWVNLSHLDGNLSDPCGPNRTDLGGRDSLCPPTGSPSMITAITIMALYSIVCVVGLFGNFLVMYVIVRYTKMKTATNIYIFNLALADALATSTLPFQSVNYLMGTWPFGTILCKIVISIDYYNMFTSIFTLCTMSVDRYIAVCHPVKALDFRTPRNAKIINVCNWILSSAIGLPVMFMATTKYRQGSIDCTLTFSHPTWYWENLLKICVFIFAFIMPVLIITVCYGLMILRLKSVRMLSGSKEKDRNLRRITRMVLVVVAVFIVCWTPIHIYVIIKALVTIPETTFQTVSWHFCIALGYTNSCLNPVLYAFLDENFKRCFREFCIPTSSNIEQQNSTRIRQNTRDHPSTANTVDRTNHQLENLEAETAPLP
Opioid receptors; mu & kappa (Homo sapiens), sequence (P41145 whole entry, looked up): as the sequence (P41145 whole entry) above

[15] = target: T3, Kappa-type opioid receptor; assay: Antagonistic activity against human cloned kOpioid receptor kappa 1 using U69,593 in [35S]GTP-gamma-S, assay; assay type: functional; conditions: read-out: pA2 (converted)
How it was run: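 Membranes from CHO cells transfected with cloned human κ opioid receptor. Antagonism is measured as inhibition of U69,593-stimulated [35S]GTPγS binding and expressed as a Ke value.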

[16] = target: Opioid receptors; delta & kappa (Homo sapiens) (UniProt P41145+P41143); assay: Selectivity ratio of delta and kappa opioid receptor; assay type: protein assay
Opioid receptors; delta & kappa (Homo sapiens), sequence (P41143 whole entry, looked up): as the sequence (P41143 whole entry) above
Opioid receptors; delta & kappa (Homo sapiens), sequence (P41145 whole entry, looked up): as the sequence (P41145 whole entry) above

Mu-type opioid receptor [17] = target: T1, Mu-type opioid receptor

Delta-type opioid receptor (Rattus norvegicus, UniProt P33533), sequence (P33533 whole entry): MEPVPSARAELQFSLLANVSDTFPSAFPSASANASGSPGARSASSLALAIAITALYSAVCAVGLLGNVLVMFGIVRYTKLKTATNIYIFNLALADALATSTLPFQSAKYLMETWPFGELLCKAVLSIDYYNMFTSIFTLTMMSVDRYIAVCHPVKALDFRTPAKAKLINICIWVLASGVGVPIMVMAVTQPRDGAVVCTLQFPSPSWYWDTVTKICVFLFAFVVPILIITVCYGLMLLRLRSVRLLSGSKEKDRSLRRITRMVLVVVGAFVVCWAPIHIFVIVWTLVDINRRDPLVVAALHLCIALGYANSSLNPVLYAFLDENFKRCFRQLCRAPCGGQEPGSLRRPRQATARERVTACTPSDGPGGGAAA
T1 sequence (P35372 whole entry): as the sequence (P35372 whole entry, looked up) above

CC(C)[C@@H](CN1CC[C@@](C)(c2cccc(O)c2)[C@@H](C)C1)NC(=O)[C@H]1Cc2ccccc2CN1
Ki (Mu-type opioid receptor [1]): 33.1 nM | Ki [2]: > 4900 nM | Ki [3]: 2.1 nM | Ki [4]: 1090 nM | Ke (Mu-type opioid receptor [5]): 8.38 nM | Ki (Mu-type opioid receptor [6]): 775 nM | Ki [7]: 2.18 nM | Ke [8]: 2.95 nM

CC(C)[C@@H](CN1CC[C@@](C)(c2cccc(O)c2)[C@@H](C)C1)NC(=O)[C@H]1Cc2ccc(O)cc2CN1 [JDTIC]
Ke [9]: 2.16 nM | Ki [2]: 301 nM | Ke [10]: 79.3 nM | Ke (Mu-type opioid receptor [5]): 3.41 nM | Ke [11]: 0.02 nM | Ki (Mu-type opioid receptor [6]): 3.73 nM | Ke [8]: 0.01 nM

CC(C)[C@@H](CN1CC[C@@](C)(c2cccc(O)c2)[C@@H](C)C1)NC(=O)[C@@H](N)Cc1ccc(O)cc1 (stereo in doubt; form 2) [listing 1 of 2 here]
Ke [9]: 16.5 nM | Ke [11]: 30 nM

CC(C)[C@@H](CN1CC[C@@](C)(c2cccc(O)c2)[C@@H](C)C1)NC(=O)[C@@H](N)Cc1ccc(O)cc1 (stereo in doubt; form 1) [listing 1 of 2 here]
Ki [2]: > 5050 nM | Ki [3]: 20.4 nM | Ki (Mu-type opioid receptor [6]): 208 nM

CC(C)[C@@H](CN1CC[C@@](C)(c2cccc(O)c2)[C@@H](C)C1)NC(=O)[C@H]1Cc2ccc(O)cc2CN1C
Ke [9]: 12.7 nM | Ki (Mu-type opioid receptor [1]): 8.86 nM | Ki [2]: 616 nM | Ki [3]: 0.053 nM | Ki [4]: 118 nM | Ke [10]: 120 nM | Ke (Mu-type opioid receptor [5]): 8.92 nM | Ke [11]: 0.37 nM | Ki (Mu-type opioid receptor [6]): 37 nM | Ki [7]: 1.01 nM | Ke [8]: 0.1 nM

N=C(N)Nc1ccc2[nH]c3c(c2c1)C[C@@]1(O)[C@H]2Cc4ccc(O)c5c4[C@@]1(CCN2CC1CC1)[C@H]3O5 [GUANIDINONALTRINDOLE]
Ki [2]: 70 nM | Kb [12]: 15.5 nM | Kb (Mu-type opioid receptor [13]): 3.24 nM | Mu/kappa ratio [14]: 206 | Ki [3]: 0.18 nM | Kb [15]: 0.0398 nM | Ki (Mu-type opioid receptor [6]): 36.9 nM | Delta/kappa [16]: 389

CC(C)[C@@H](CN1CC[C@@](C)(c2cccc(O)c2)[C@@H](C)C1)NC(=O)[C@@H](N)Cc1ccc(O)cc1 (stereo in doubt; form 1) [listing 2 of 2 here]
Ke [9]: 12 nM | Ke [11]: 44.6 nM

CC(C)[C@@H](CN1CC[C@@](C)(c2cccc(O)c2)[C@@H](C)C1)NC[C@H]1Cc2ccc(O)cc2CN1
Ke [9]: 12.8 nM | Ki (Mu-type opioid receptor [1]): 3.8 nM | Ki [2]: > 4900 nM | Ke (Mu-type opioid receptor [17]): 14.3 nM | Ki [3]: 0.63 nM | Ki [4]: 83.6 nM | Ke [10]: 427 nM | Ke [11]: 0.2 nM | Ki [7]: 1.82 nM | Ke [8]: 0.14 nM

CC(C)[C@@H](CN1CC[C@](C)(c2cccc(O)c2)[C@H](C)C1)NC(=O)[C@H]1Cc2ccc(O)cc2CN1
Ke [9]: 178 nM | Ki [2]: 144 nM | Ki [3]: 17.5 nM | Ke [11]: 16.7 nM | Ki (Mu-type opioid receptor [6]): 138 nM

CC(C)[C@@H](CN1CC[C@@](C)(c2cccc(O)c2)[C@@H](C)C1)NC(=O)[C@@H]1Cc2ccc(O)cc2CN1
Ke [9]: 11 nM | Ki [2]: > 4900 nM | Ki [3]: 9.8 nM | Ke [11]: 4.2 nM | Ki (Mu-type opioid receptor [6]): 596 nM

Oc1ccc2c3c1O[C@H]1c4[nH]c5c(c4C[C@@]4(O)[C@@H](C2)N(CC2CC2)CC[C@]314)C[C@@]1(O)[C@H]2Cc3ccc(O)c4c3[C@@]1(CCN2CC1CC1)[C@H]5O4
Ke [10]: 4.4 nM

CC(=O)N1Cc2cc(O)ccc2C[C@@H]1C(=O)N[C@H](CN1CC[C@@](C)(c2cccc(O)c2)[C@@H](C)C1)C(C)C
Ke [9]: 17.4 nM | Ki [2]: > 4900 nM | Ki [3]: 146 nM | Ke [11]: 19.6 nM | Ki (Mu-type opioid receptor [6]): 764 nM | Delta/kappa [16]: > 34 and 15

CC(C)[C@@H](CN1CC[C@@](C)(c2cccc(O)c2)[C@@H](C)C1)NC(=O)[C@H]1Cc2ccc(O)cc2CN1C(=O)CN(C)C
Ke [9]: 29 nM | Ki (Mu-type opioid receptor [1]): 13.2 nM | Ki [2]: > 3400 nM | Ki [3]: 15.5 nM | Ki [4]: 175 nM | Ke [10]: 299 nM | Ke (Mu-type opioid receptor [5]): 21.2 nM | Ke [11]: 0.16 nM | Ki (Mu-type opioid receptor [6]): 164 nM | Ki [7]: 16.2 nM | Ke [8]: 1.1 nM

CC(C)[C@@H](CN1CC[C@@](C)(c2cccc(O)c2)[C@@H](C)C1)NC(=O)[C@@H](N)Cc1ccc(O)cc1 (stereo in doubt; form 2) [listing 2 of 2 here]
Ki [2]: > 5050 nM | Ki [3]: 16 nM | Ki (Mu-type opioid receptor [6]): 633 nM

Source: ChEMBL document CHEMBL1145840, “Identification of (3R)-7-hydroxy-N-((1S)-1-[[(3R,4R)-4-(3-hydroxyphenyl)- 3,4-dimethyl-1-piperidinyl]methyl]-2-methylpropyl)-1,2,3,4-tetrahydro- 3-isoquinolinecarboxamide as a novel potent and selective opioid kappa receptor antagonist” (J Med Chem, 2003)
